Series [1] can be described thus: Tmax in mouse at 30 mg/kg, po. The following applies: in vivo. Also noted: dose 30 mg/kg, route oral. Format: ADME, organism-based. A digest of the protocol:
(§1)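 Mouse pharmacokinetics, 15 animals per dose group, dosed intraperitoneally at 30 mg/kg or orally at 10, 30 or 100 mg/kg. Plasma levels were followed from 0 to 6 h.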

A short description of series [2]: AUC (0 to 6 hrs) in mouse at 10 mg/kg, po. Format: ADME, organism-based. More on the design: time < 6 hr, dose 10 mg/kg, route oral. The following applies: plasma. A digest of the protocol:
as §1

A short description of series [3]: AUC (0 to 6 hrs) in mouse at 30 mg/kg, po. In kind it is ADME, organism-based. Also noted: time < 6 hr, dose 30 mg/kg, route oral. The following applies: plasma. In a few lines: as §1
A short description of series [4]: AUC (0 to 6 hrs) in mouse at 30 mg/kg, ip. In kind it is ADME, organism-based. Also noted: time < 6 hr, dose 30 mg/kg, route intraperitoneal. The following applies: plasma. A digest of the protocol:
as §1

A short description of series [5]: Cmax in mouse at 10 mg/kg, po. In kind it is ADME, organism-based. Also noted: dose 10 mg/kg, route oral. The following applies: in vivo. In a few lines: as §1
Series [6] can be described thus: Cmax in mouse at 30 mg/kg, po. The following applies: in vivo. In kind it is ADME, organism-based. More on the design: dose 30 mg/kg, route oral. A digest of the protocol:
as §1

The nature of series [7]: Tmax in mouse at 100 mg/kg, po. Format: ADME, organism-based. More on the design: dose 100 mg/kg, route oral. The following applies: in vivo. A digest of the protocol:
as §1

A short description of series [8]: Tmax in mouse at 10 mg/kg, po. Format: ADME, organism-based. The following applies: in vivo. Also noted: dose 10 mg/kg, route oral. In a few lines:
as §1

The nature of series [9]: Intrinsic clearance in human Hepatocytes assessed as per million cells. In kind it is ADME, cell-based, Liver, Hepatocyte.
Series [10] addresses Aurora kinase B (Homo sapiens, UniProt Q96GD4). The series can be described thus: Inhibition of AurB.
Series [11] addresses Tyrosine-protein kinase Lck (Homo sapiens, UniProt P06239). As to the kind of experiment: Inhibition of LCK.
Series [12] can be described thus: Tmax in mouse at 30 mg/kg, ip. In kind it is ADME, organism-based. More on the design: dose 30 mg/kg, route intraperitoneal. The following applies: in vivo. In a few lines:
as §1

A short description of series [13]: Cmax in mouse at 100 mg/kg, po. Format: ADME, organism-based. More on the design: dose 100 mg/kg, route oral. The following applies: in vivo. A digest of the protocol:
as §1

Series [14] is described as follows: Cmax in mouse at 30 mg/kg, ip. Format: ADME, organism-based. More on the design: dose 30 mg/kg, route intraperitoneal. The following applies: in vivo. In a few lines:
as §1

The nature of series [15]: Intrinsic clearance in rat Hepatocytes assessed as per million cells. Format: ADME, cell-based, Liver, Hepatocyte.
A short description of series [16]: Inhibition of CYP. In kind it is ADME.
The nature of series [17]: AUC (0 to 6 hrs) in mouse at 100 mg/kg, po. Format: ADME, organism-based. More on the design: time < 6 hr, dose 100 mg/kg, route oral. The following applies: plasma. A digest of the protocol:
as §1

A short description of series [18]: Permeability across human Caco2 cells. Format: ADME, cell-based. The following applies: Caco-2, read-out: permeability.
Series [19] is described as follows: AUC in rat at 10 mg/kg, po. In kind it is ADME, organism-based. Also noted: dose 10 mg/kg, route oral. The following applies: plasma.
Series [20] addresses T1, Protein-tyrosine kinase 6 (Homo sapiens, UniProt Q13882). As to the kind of experiment: Inhibition of BRK pretreated for 30 mins by microplate reader.
For series [21], the target named is T1, Protein-tyrosine kinase 6. As to the kind of experiment: Inhibition of phosphorylation of SAM68 in 293 WT-PTK6 cells after 3 hrs. In kind it is functional, cell-based.
A short description of series [22]: Drug level in rat at 10 mg/kg, po at 6 hrs. Format: ADME, organism-based. Also noted: dose 10 mg/kg, route oral. The following applies: in vivo, read-out: Drug uptake.

Each structure is given as a SMILES string.

T1 sequence (Q13882 whole entry): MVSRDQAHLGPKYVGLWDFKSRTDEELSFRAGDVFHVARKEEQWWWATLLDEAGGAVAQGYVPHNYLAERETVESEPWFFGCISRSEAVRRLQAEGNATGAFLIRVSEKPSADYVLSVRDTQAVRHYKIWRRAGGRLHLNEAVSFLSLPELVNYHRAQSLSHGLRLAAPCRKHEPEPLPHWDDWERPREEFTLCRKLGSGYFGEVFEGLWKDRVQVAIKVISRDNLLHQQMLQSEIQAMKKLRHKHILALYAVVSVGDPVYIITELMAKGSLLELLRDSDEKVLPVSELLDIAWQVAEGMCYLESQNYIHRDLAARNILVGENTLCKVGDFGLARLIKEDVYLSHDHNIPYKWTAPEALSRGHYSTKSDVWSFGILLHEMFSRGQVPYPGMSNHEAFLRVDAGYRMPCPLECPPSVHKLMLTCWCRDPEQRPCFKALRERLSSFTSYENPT
Chain of Tyrosine-protein kinase Lck (P06239 whole entry): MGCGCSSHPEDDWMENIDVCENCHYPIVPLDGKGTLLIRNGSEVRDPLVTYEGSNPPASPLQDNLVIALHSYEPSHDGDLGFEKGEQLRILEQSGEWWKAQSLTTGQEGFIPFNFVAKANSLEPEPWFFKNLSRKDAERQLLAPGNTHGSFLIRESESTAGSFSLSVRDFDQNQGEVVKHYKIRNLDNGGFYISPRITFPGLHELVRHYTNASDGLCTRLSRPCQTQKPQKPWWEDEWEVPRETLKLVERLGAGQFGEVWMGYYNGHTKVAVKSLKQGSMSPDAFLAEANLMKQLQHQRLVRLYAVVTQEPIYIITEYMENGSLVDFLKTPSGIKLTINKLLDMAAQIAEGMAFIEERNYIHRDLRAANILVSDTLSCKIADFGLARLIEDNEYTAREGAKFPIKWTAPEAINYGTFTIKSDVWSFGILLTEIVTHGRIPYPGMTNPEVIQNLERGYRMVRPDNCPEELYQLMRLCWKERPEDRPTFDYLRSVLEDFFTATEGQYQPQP
Chain of Aurora kinase B (Q96GD4 whole entry): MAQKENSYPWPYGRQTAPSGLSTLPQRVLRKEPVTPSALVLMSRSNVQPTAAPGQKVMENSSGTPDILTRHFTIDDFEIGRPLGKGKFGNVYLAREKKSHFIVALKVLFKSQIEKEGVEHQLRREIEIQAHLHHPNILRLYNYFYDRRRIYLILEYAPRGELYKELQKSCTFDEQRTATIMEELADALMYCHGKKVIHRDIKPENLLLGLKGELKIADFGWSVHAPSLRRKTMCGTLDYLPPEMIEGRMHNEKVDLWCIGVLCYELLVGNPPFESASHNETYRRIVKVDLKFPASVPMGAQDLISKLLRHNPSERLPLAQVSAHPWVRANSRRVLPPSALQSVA

For `Cc1cn2c(-c3cn[nH]c3)cnc2c(Nc2ccc(C(=O)N3CCNCC3)cc2F)n1`, the Tmax – broadly, the time at which the peak concentration occurs – in series [1] was found to be 2 h; in [7], 4 h; in series [8], 6 h; in [12], 0.5 h. For the same molecule, the exposure AUC(0-t) (as a rule, exposure summed from dosing to a finite time, without extrapolation to infinity) at 6 h was determined as 0.1 µM·h in series [2], 1.4 µM·h in [3], 17.1 µM·h in series [4] and 8.1 µM·h in [17]. Further, the Cmax (commonly the peak of the concentration-time curve) was determined as 40 nM in [5], 420 nM in series [6], 1600 nM in series [13] and 17900 nM in series [14]. Moreover, the hepatocyte CLint (as a rule, the rate of metabolic loss divided by the concentration) in series [9] came out at 2 µL/min/1e6 cells; in series [15] it was 5.3 µL/min/1e6 cells. In addition, the IC50 in series [10], in [11] and in series [16] was greater than 20000 nM each time.
Take `O=C(c1ccc(Nc2nc(C3CC3)cn3c(-c4cn[nH]c4)cnc23)c(F)c1)N1CCOCC1`: in series [18], the Papp was 31.4 ×10⁻⁶ cm/s. In addition, the area under the curve (AUC) (usually the area under the concentration-time curve, a measure of exposure) in series [19] is 31.1 µM·h. The half-maximal inhibitory concentration (IC50) – broadly, the concentration that inhibits the measured activity by half – was 30 nM in [20], greater than 20000 nM in series [10], greater than 20000 nM in series [11] and 52 nM in series [21]. The concentration at 6 h in series [22] came to 3500 nM.
On to `Cc1cn2c(-c3cn[nH]c3)cnc2c(Nc2ccc(C(=O)N3C[C@H]4CC[C@@H](C3)N4)c(Cl)c2)n1`, for which the half-maximal inhibitory concentration (IC50) was 11 nM in series [20], 242 nM in series [10], 3210 nM in series [11] and 177 nM in series [21].
Take `Cc1cn2c(-c3cn[nH]c3)cnc2c(Nc2ccc(C(=O)N3CCNCC3)c(C3CC3)c2)n1`: the IC50 in [20] was 38 nM; in series [10], 128 nM; in series [11], 169 nM; in series [21], 40 nM.
For `Cc1cn2c(-c3cn[nH]c3)cnc2c(Nc2ccnc(N3CCNCC3)c2)n1` the same measures were 11 nM, 561 nM, 3710 nM and 109 nM.
In the case of `Cc1cn2c(-c3cn[nH]c3)cnc2c(Nc2ccc(C(=O)N3CCOCC3)c(Cl)c2)n1`, the AUC in [19] stood at 12.6 µM·h. Besides, the IC50 in series [20] worked out at 8 nM; in series [10], 43 nM; in series [11], 2000 nM; in [21] it was 254 nM. In addition, the concentration at 6 h in [22] was 1000 nM.
For `CC1(C)CNCCN1C(=O)c1ccc(Nc2nc(C3CC3)cn3c(-c4cn[nH]c4)cnc23)cc1Cl`, the IC50 was 2 nM in series [20], 2250 nM in series [10], 180 nM in [11] and 5 nM in series [21].

The values above are taken from ChEMBL document CHEMBL1833859, “Discovery of novel imidazo[1,2-a]pyrazin-8-amines as Brk/PTK6 inhibitors” (Bioorg Med Chem Lett, 2011).
